# Results from ChEMBL document CHEMBL4265940, “Synthesis of scutellarein derivatives with antiproliferative activity and selectivity through the intrinsic pathway” (Eur J Med Chem, 2018).
# pIC50: −log10 of the molar value. Activity calls are given as the source filed them. The rule behind the calls is not given here.
# Assays:
# Bel-7402 = assay: Antiproliferative activity against human Bel7402 cells after 72 hrs by MTT assay; format: functional, cell-based; settings: Bel-7402, 72 h
# In short: (§1)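 Log-phase tumour cells seeded and held 24 h at 37 °C in humidified 5% CO2, then exposed to test agents for 72 h. MTT (5 mg/mL stock) added for a further 4 h, formazan dissolved in DMSO with 10 min shaking at room temperature, optical density read, IC50 calculated.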
# L02 = assay: Cytotoxicity against human LO2 cells assessed as decrease in cell viability after 72 hrs by MTT assay; format: cell-based; settings: L02, 72 h
# In short: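 L-O2 normal human liver cells tested for growth inhibition by MTT. Formazan was dissolved in DMSO and optical density read. IC50 values were derived.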
# A549 = assay: Antiproliferative activity against human A549 cells after 72 hrs by MTT assay; format: functional, cell-based; settings: A549, 72 h; in short: as §1
# MCF7 [1] = assay: Antiproliferative activity against human MCF7 cells after 72 hrs by MTT assay; format: functional, cell-based; settings: MCF7, 72 h; in short: as §1
# MCF7 [2] = assay: Induction of apoptosis in human MCF7 cells assessed as late apoptotic cells at 1.5 uM after 48 hrs by Annexin V-FITC/PI staining based flow cytometry (reference value: 1.99%); format: functional
# MCF7 [3] = assay: Induction of apoptosis in human MCF7 cells assessed as necrotic cells at 0.75 uM after 48 hrs by Annexin V-FITC/PI staining based flow cytometry (reference value: 0.19%); format: functional
# MCF7 [4] = assay: Cell cycle arrest in human MCF7 cells assessed as accumulation at G2/M phase at 1.5 uM after 48 hrs by propidium iodide staining based flow cytometry (reference value: 22.40%); format: functional
# MCF7 [5] = assay: Induction of apoptosis in human MCF7 cells assessed as viable cells at 3 uM after 48 hrs by Annexin V-FITC/PI staining based flow cytometry (reference value: 93.72%); format: functional; settings: MCF7, 48 h, read-out: Activity
# MCF7 [6] = assay: Induction of apoptosis in human MCF7 cells assessed as upregulation of Bax after 48 hrs by Western blot analysis; format: functional, cell-based
# In short: (§2)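 MCF-7 cells treated 48 h at 0, 0.75, 1.5 and 3 µM, lysed, and spun at 14000 g for 10 min at 4 °C. Protein was measured by BCA and 25 µg lysate run on 12% SDS-PAGE, then transferred to nitrocellulose and blocked with 5% milk. Blots were probed overnight at 4 °C with monoclonal antibodies to Bcl-2, Bax, cyto-c, caspase-9, caspase-3 and GAPDH, with ECL detection.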
# MCF7 [7] = assay: Induction of apoptosis in human MCF7 cells assessed as early apoptotic cells at 0.75 uM after 48 hrs by Annexin V-FITC/PI staining based flow cytometry (reference value: 4.10%); format: functional
# MCF7 [8] = assay: Induction of apoptosis in human MCF7 cells assessed as increase in caspase-9 level at 0.75 to 3 uM after 48 hrs by Western blot analysis; format: functional, cell-based; in short: as §2
# MCF7 [9] = assay: Induction of mitochondrial membrane depolarization in human MCF7 cells assessed as collapse of mitochondrial membrane potential at 1.5 uM after 48 hrs by JC-1 staining based flow cytometry (reference value: 1.61%); format: functional
# In short: (§3)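 Log-phase MCF-7 cells treated at 0, 0.75, 1.5 and 3 µM for 48 h, washed with PBS, then stained with JC-1 in the dark per kit instructions. The percentage of cells with collapsed membrane potential was measured by flow cytometry relative to untreated control.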
# MCF7 [10] = assay: Cell cycle arrest in human MCF7 cells assessed as accumulation at G1 phase at 3 uM after 48 hrs by propidium iodide staining based flow cytometry (reference value: 41.49%); format: functional
# MCF7 [11] = assay: Cell cycle arrest in human MCF7 cells assessed as accumulation at S phase at 0.75 uM after 48 hrs by propidium iodide staining based flow cytometry (reference value: 36.11%); format: functional
# MCF7 [12] = assay: Cell cycle arrest in human MCF7 cells assessed as accumulation at G2/M phase at 3 uM after 48 hrs by propidium iodide staining based flow cytometry (reference value: 22.40%); format: functional
# MCF7 [13] = assay: Induction of apoptosis in human MCF7 cells assessed as downregulation of Bcl-2 after 48 hrs by Western blot analysis; format: functional, cell-based; in short: as §2
# MCF7 [14] = assay: Cell cycle arrest in human MCF7 cells assessed as accumulation at S phase at 1.5 uM after 48 hrs by propidium iodide staining based flow cytometry (reference value: 36.11%); format: functional
# MCF7 [15] = assay: Induction of apoptosis in human MCF7 cells assessed as viable cells at 1.5 uM after 48 hrs by Annexin V-FITC/PI staining based flow cytometry (reference value: 93.72%); format: functional; settings: MCF7, 48 h, read-out: Activity
# MCF7 [16] = assay: Cell cycle arrest in human MCF7 cells assessed as accumulation at S phase at 3 uM after 48 hrs by propidium iodide staining based flow cytometry (reference value: 36.11%); format: functional
# MCF7 [17] = assay: Induction of mitochondrial membrane depolarization in human MCF7 cells assessed as collapse of mitochondrial membrane potential at 3 uM after 48 hrs by JC-1 staining based flow cytometry (reference value: 1.61%); format: functional; in short: as §3
# MCF7 [18] = assay: Induction of apoptosis in human MCF7 cells assessed as late apoptotic cells at 3 uM after 48 hrs by Annexin V-FITC/PI staining based flow cytometry (reference value: 1.99%); format: functional
# MCF7 [19] = assay: Cell cycle arrest in human MCF7 cells assessed as accumulation at G1 phase at 1.5 uM after 48 hrs by propidium iodide staining based flow cytometry (reference value: 41.49%); format: functional
# MCF7 [20] = assay: Induction of apoptosis in human MCF7 cells assessed as increase in cytochrome c release at 0.75 to 3 uM after 48 hrs by Western blot analysis; format: functional, cell-based; in short: as §2
# MCF7 [21] = assay: Induction of apoptosis in human MCF7 cells assessed as increase in caspase-3 level at 0.75 to 3 uM after 48 hrs by Western blot analysis; format: functional, cell-based; in short: as §2
# MCF7 [22] = assay: Induction of apoptosis in human MCF7 cells assessed as early apoptotic cells at 3 uM after 48 hrs by Annexin V-FITC/PI staining based flow cytometry (reference value: 4.10%); format: functional
# MCF7 [23] = assay: Induction of apoptosis in human MCF7 cells assessed as necrotic cells at 1.5 uM after 48 hrs by Annexin V-FITC/PI staining based flow cytometry (reference value: 0.19%); format: functional
# MCF7 [24] = assay: Induction of mitochondrial membrane depolarization in human MCF7 cells assessed as collapse of mitochondrial membrane potential at 0.75 uM after 48 hrs by JC-1 staining based flow cytometry (reference value: 1.61%); format: functional; in short: as §3
# MCF7 [25] = assay: Cell cycle arrest in human MCF7 cells assessed as accumulation at G2/M phase at 0.75 uM after 48 hrs by propidium iodide staining based flow cytometry (reference value: 22.40%); format: functional
# MCF7 [26] = assay: Cell cycle arrest in human MCF7 cells assessed as accumulation at G1 phase at 0.75 uM after 48 hrs by propidium iodide staining based flow cytometry (reference value: 41.49%); format: functional
# MCF7 [27] = assay: Induction of mitochondrial membrane depolarization in human MCF7 cells after 48 hrs by JC-1 staining based flow cytometry; format: functional, cell-based; in short: as §3
# MCF7 [28] = assay: Induction of apoptosis in human MCF7 cells after 48 hrs by Annexin V-FITC/PI staining based flow cytometry; format: functional, cell-based
# MCF7 [29] = assay: Induction of apoptosis in human MCF7 cells assessed as late apoptotic cells at 0.75 uM after 48 hrs by Annexin V-FITC/PI staining based flow cytometry (reference value: 1.99%); format: functional
# MCF7 [30] = assay: Induction of apoptosis in human MCF7 cells assessed as necrotic cells at 3 uM after 48 hrs by Annexin V-FITC/PI staining based flow cytometry (reference value: 0.19%); format: functional
# MCF7 [31] = assay: Induction of apoptosis in human MCF7 cells assessed as early apoptotic cells at 1.5 uM after 48 hrs by Annexin V-FITC/PI staining based flow cytometry (reference value: 4.10%); format: functional
# MCF7 [32] = assay: Induction of apoptosis in human MCF7 cells assessed as viable cells at 0.75 uM after 48 hrs by Annexin V-FITC/PI staining based flow cytometry (reference value: 93.72%); format: functional; settings: MCF7, 48 h, read-out: Activity
# MCF7 [33] = assay: Cell cycle arrest in human MCF7 cells assessed as accumulation at G1 phase after 48 hrs by propidium iodide staining based flow cytometry; format: functional
compound,measurement,setting,value
O=C(OCCCCCOc1ccc(-c2cc(=O)c3c(O)c4c(cc3o2)OCCO4)cc1)c1ccc(N(CCCl)CCCl)cc1,pIC50,Bel-7402,4.34
same,pIC50,L02,< 4.30
same,pIC50,A549,< 4.30
same,pIC50,MCF7 [1],4.46
COc1cc2oc(-c3ccc(OCCCOC(=O)c4ccc(N(CCCl)CCCl)cc4)cc3)cc(=O)c2c(O)c1OC,pIC50,Bel-7402,4.56
same,pIC50,L02,< 4.30
same,pIC50,A549,< 4.30
same,pIC50,MCF7 [1],< 4.30
O=C(OCCCCCOc1ccc(-c2cc(=O)c3c(O)c(O)c(O)cc3o2)cc1)c1ccc(N(CCCl)CCCl)cc1,pIC50,Bel-7402,5.34
same,pIC50,L02,< 4.30
same,pIC50,A549,4.63
same,pIC50,MCF7 [1],5.32
COc1cc2oc(-c3ccc(OCCCCCOC(=O)c4ccc(N(CCCl)CCCl)cc4)cc3)cc(=O)c2c(O)c1OC,pIC50,Bel-7402,4.49
same,pIC50,L02,< 4.30
same,pIC50,A549,< 4.30
same,pIC50,MCF7 [1],< 4.30
O=C(OCCCOc1ccc(-c2cc(=O)c3c(O)c(O)c(O)cc3o2)cc1)c1ccc(N(CCCl)CCCl)cc1,Activity,MCF7 [2],9.46%
same,Activity,MCF7 [3],0.17%
same,Activity,MCF7 [4],18.56%
same,viability at 3 µM,MCF7 [5],31.5%
same,Activity,MCF7 [6],Dose-dependent effect
same,pIC50,Bel-7402,5.10
same,Activity,MCF7 [7],12.07%
same,Activity,MCF7 [8],Active
same,Activity,MCF7 [9],43.48%
same,Activity,MCF7 [10],59.49%
same,Activity,MCF7 [11],34.67%
same,Activity,MCF7 [12],11.47%
same,Activity,MCF7 [13],Dose-dependent effect
same,pIC50,L02,< 4.30
same,Activity,MCF7 [14],30.44%
same,pIC50,A549,< 4.30
same,viability at 1.5 µM,MCF7 [15],68.8%
same,Activity,MCF7 [16],29.04%
same,Activity,MCF7 [17],64.8%
same,Activity,MCF7 [18],26.73%
same,Activity,MCF7 [19],50.99%
same,Activity,MCF7 [20],Active
same,Activity,MCF7 [21],Active
same,Activity,MCF7 [22],38.48%
same,Activity,MCF7 [23],1.85%
same,Activity,MCF7 [24],19.61%
same,Activity,MCF7 [25],21.17%
same,Activity,MCF7 [26],44.16%
same,Activity,MCF7 [27],Dose-dependent effect
same,Activity,MCF7 [28],Dose-dependent effect
same,Activity,MCF7 [29],3.92%
same,Activity,MCF7 [30],3.26%
same,Activity,MCF7 [31],19.85%
same,viability at 0.75 µM,MCF7 [32],83.8%
same,Activity,MCF7 [33],Dose-dependent effect
same,pIC50,MCF7 [1],5.82
O=C(OCCCCOc1ccc(-c2cc(=O)c3c(O)c(O)c(O)cc3o2)cc1)c1ccc(N(CCCl)CCCl)cc1,pIC50,Bel-7402,5.04
same,pIC50,L02,< 4.30
same,pIC50,A549,4.67
same,pIC50,MCF7 [1],5.45
O=C(OCCCCOc1ccc(-c2cc(=O)c3c(O)c4c(cc3o2)OCCO4)cc1)c1ccc(N(CCCl)CCCl)cc1,pIC50,Bel-7402,4.42
same,pIC50,L02,< 4.30
same,pIC50,A549,< 4.30
same,pIC50,MCF7 [1],< 4.30
O=c1[nH]cc(F)c(=O)[nH]1 [FLUOROURACIL],pIC50,Bel-7402,4.73
same,pIC50,A549,5.69
same,pIC50,MCF7 [1],4.55
O=C(OCCCOc1ccc(-c2cc(=O)c3c(O)c4c(cc3o2)OCCO4)cc1)c1ccc(N(CCCl)CCCl)cc1,pIC50,Bel-7402,< 4.30
same,pIC50,L02,< 4.30
same,pIC50,A549,4.35
same,pIC50,MCF7 [1],4.35
COc1cc2oc(-c3ccc(OCCCCOC(=O)c4ccc(N(CCCl)CCCl)cc4)cc3)cc(=O)c2c(O)c1OC,pIC50,Bel-7402,4.59
same,pIC50,L02,< 4.30
same,pIC50,A549,4.33
same,pIC50,MCF7 [1],< 4.30
O=C(O)CCCc1ccc(N(CCCl)CCCl)cc1 [CHLORAMBUCIL],pIC50,Bel-7402,< 4.30
same,pIC50,L02,< 4.30
same,pIC50,A549,< 4.30
same,pIC50,MCF7 [1],< 4.30
